Measured values: ChEMBL document CHEMBL3085705, “Design, chemical synthesis of 3-(9H-fluoren-9-yl)pyrrolidine-2,5-dione derivatives and biological activity against enoyl-ACP reductase (InhA) and Mycobacterium tuberculosis” (2013)

Tests used:
Type in all cases: functional
[1] = system: Mycobacterium tuberculosis; experiment: Antimicrobial activity against streptomycin, isoniazid, rifampicin, ethambutol, pyrazinamide, ethionammide and capreomicinl-resistant Mycobacterium tuberculosis clinical isolate by two-fold serial dilution method
Method in brief: (§1)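 Compounds dissolved in DMSO. Single colony grown in Middlebrook 7H9 with 0.05% Tween 80 and 10% OADC at 37 °C, no shaking, to ~10^8 CFU/mL (OD600 0.8–1.0). Diluted to ~10^7 CFU/mL; 1 μL streaked onto 7H11 agar (0.5% glycerol, 10% OADC) with two-fold serial compound dilutions. MIC is the lowest concentration inhibiting growth. Repeated three times.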

[2] = system: Mycobacterium tuberculosis; experiment: Antimicrobial activity against streptomycin, isoniazid, rifampicin and ethambutol-resistant Mycobacterium tuberculosis clinical isolate by two-fold serial dilution method; method in brief: as §1
[3] = system: Mycobacterium tuberculosis; experiment: Antimicrobial activity against streptomycin, isoniazid, rifampicin, ethambutol, pyrazinamide and ethionammide-resistant Mycobacterium tuberculosis clinical isolate by two-fold serial dilution method; method in brief: as §1

Measured: MIC

O=C(CC(C(=O)O)C1c2ccccc2-c2ccccc21)Nc1cc(Cl)cc(Cl)c1 (stereo not drawn)
4.7 µM: all assays above
